By ED50 is commonly meant the dose at which the effect has come halfway, by size or by number of responders. A low value points to an effect at a small dose.

Values after ≈ are worked out from the molar mass of the structure shown.

Holding throughout (assay type): functional
Assay [1] concerns Staphylococcus aureus. The assay is described as follows: In vitro minimum inhibitory concentration against Staphylococcus aureus Tour.
Assay [2] relates to Staphylococcus haemolyticus. The assay is described as follows: In vitro minimum inhibitory concentration against Staphylococcus hemolyticus 602 cell line. The conditions noted are these: strain 602.
Assay [3] concerns Enterococcus faecalis. The assay is described as follows: In vitro minimum inhibitory concentration against Streptococcus faecalis ATCC 7080.
Assay [4] deals with Streptococcus pneumoniae. The assay is described as follows: In vitro minimum inhibitory concentration against Streptococcus pneumoniae UC41.
For assay [5], the system named is Streptococcus pyogenes. The assay is described as follows: In vitro minimum inhibitory concentration against Streptococcus pyogenes C 203.
For assay [6], the system named is Staphylococcus epidermidis. The assay is described as follows: In vitro minimum inhibitory concentration against Staphylococcus epidermis ATCC 12228.
Assay [7] has as its system Escherichia coli. The assay is described as follows: In vitro minimum inhibitory concentration against Escherichia coli SKF 12140.
The test system of assay [8] is Streptococcus pyogenes. The assay is described as follows: Subcutaneously administration into mice infected with Streptococcus pyogenes C 203. The conditions noted are these: sc. The method, boiled down:
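Mice (five per treatment group, five groups) infected intraperitoneally with about 10⁵ cells of Strep. pyogenes C 203, about 100× the LD50. ED50 (mg/kg) was calculated from the percentage of mice surviving at each dose on day 7.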

Assay [9] relates to Proteus vulgaris. The assay is described as follows: In vitro minimum inhibitory concentration against Proteus vulgaris X 19 ATCC 881.

`CCCCC/C=C/CCC(=O)N[C@@H]1[C@H](Oc2c3cc4cc2Oc2ccc(cc2Cl)[C@@H](O[C@@H]2O[C@@H](CO)[C@@H](O)[C@H](O)[C@@H]2NC(C)=O)[C@@H]2NC(=O)[C@H](NC(=O)[C@@H]4NC(=O)[C@H]4NC(=O)[C@@H](Cc5ccc(c(Cl)c5)O3)NC(=O)[C@H](N)c3ccc(O)c(c3)Oc3cc(O)cc4c3)c3ccc(O)c(c3)-c3c(O[C@H]4O[C@H](CO)[C@@H](O)[C@@H](O)[C@@H]4O)cc(O)cc3[C@@H](C(=O)NC(CCC(=O)O)C(=O)O)NC2=O)O[C@@H](CO)[C@@H](O)[C@@H]1O` (stereo partly drawn): the MIC came to 0.5 µg/mL (≈ 0.249 µM) in assay [1]; 4 µg/mL (≈ 1.99 µM) in assay [2]; 0.25 µg/mL (≈ 0.125 µM) in assay [3]; 0.12 µg/mL (≈ 0.0598 µM) in [4]; 0.06 µg/mL (≈ 0.0299 µM) in [5]; 0.12 µg/mL (≈ 0.0598 µM) in [6].
`CCOC(=O)CNC(=O)[C@H]1NC(=O)[C@H]2NC(=O)[C@H](NC(=O)[C@@H]3NC(=O)[C@H]4NC(=O)[C@@H](Cc5ccc(c(Cl)c5)Oc5cc3cc(c5O)Oc3ccc(cc3Cl)[C@H]2O[C@@H]2O[C@@H](CO)[C@@H](O)[C@H](O)[C@@H]2NC(C)=O)NC(=O)[C@H](N)c2ccc(O)c(c2)Oc2cc(O)cc4c2)c2ccc(O)c(c2)-c2c(O)cc(O)cc21`: the MIC in assay [1] came out at 0.5 µg/mL (≈ 0.336 µM); in [7], 128 µg/mL (≈ 86.1 µM); in [3], 1 µg/mL (≈ 0.672 µM); in [4], 1 µg/mL (≈ 0.672 µM); in assay [5], 0.25 µg/mL (≈ 0.168 µM); in assay [6], 0.12 µg/mL (≈ 0.0807 µM). In assay [9], this molecule registered an MIC of over 128 µg/mL. Also, it took a dose of 5 mg/kg to reach the 50% effect level in assay [8] (ED50).
`CC(=O)NC1C(O[C@@H]2c3ccc(c(Cl)c3)Oc3cc4cc(c3O)Oc3ccc(cc3Cl)C[C@H]3NC(=O)[C@H](N)c5ccc(O)c(c5)Oc5cc(O)cc(c5)[C@H](NC3=O)C(=O)N[C@H]4C(=O)N[C@H]3C(=O)N[C@@H]2C(=O)N[C@H](C(=O)NCCN2CCCC2)c2cc(O)cc(O)c2-c2cc3ccc2O)OC(CO)C(O)C1O` (stereo partly drawn): the MIC in assay [1] was determined as 0.12 µg/mL (≈ 0.0801 µM); in assay [7], 128 µg/mL (≈ 85.4 µM); in assay [3] it was 0.5 µg/mL (≈ 0.334 µM); in assay [4] it was 0.25 µg/mL (≈ 0.167 µM); in assay [5] it was 0.25 µg/mL (≈ 0.167 µM); in [6] it was 0.06 µg/mL (≈ 0.04 µM). For the same molecule, the MIC in assay [9] is over 128 µg/mL. The median effective dose (ED50) in assay [8] amounted to 2.2 mg/kg.
Take `COC(=O)CNC(=O)[C@H]1NC(=O)[C@H]2NC(=O)[C@H](NC(=O)[C@@H]3NC(=O)[C@H]4NC(=O)[C@@H](Cc5ccc(c(Cl)c5)Oc5cc3cc(c5O)Oc3ccc(cc3Cl)[C@H]2O[C@@H]2O[C@@H](CO)[C@@H](O)[C@H](O)[C@@H]2NC(C)=O)NC(=O)[C@H](N)c2ccc(O)c(c2)Oc2cc(O)cc4c2)c2ccc(O)c(c2)-c2c(O)cc(O)cc21`: the MIC in [1] is 0.25 µg/mL (≈ 0.17 µM); in assay [7] it was over 128 µg/mL; in [3] it was 0.5 µg/mL (≈ 0.339 µM); in [4], 2 µg/mL (≈ 1.36 µM); in assay [5] it was 0.25 µg/mL (≈ 0.17 µM); in [6], 0.06 µg/mL (≈ 0.0407 µM). The MIC in [9] was over 128 µg/mL. In [8], this molecule returned an ED50 of 7 mg/kg.
For the molecule `CCN(CC)CCCNC(=O)[C@H]1NC(=O)[C@H]2NC(=O)[C@H](NC(=O)[C@@H]3NC(=O)[C@H]4NC(=O)[C@@H](Cc5ccc(c(Cl)c5)Oc5cc3cc(c5O)Oc3ccc(cc3Cl)[C@H]2O[C@@H]2O[C@@H](CO)[C@@H](O)[C@H](O)[C@@H]2NC(C)=O)NC(=O)[C@H](N)c2ccc(O)c(c2)Oc2cc(O)cc4c2)c2ccc(O)c(c2)-c2c(O)cc(O)cc21`, the MIC worked out at 0.12 µg/mL (≈ 0.0792 µM) in assay [1]; 64 µg/mL (≈ 42.3 µM) in assay [7]; 0.25 µg/mL (≈ 0.165 µM) in assay [3]; 0.5 µg/mL (≈ 0.33 µM) in assay [4]; 0.12 µg/mL (≈ 0.0792 µM) in assay [5]; 0.06 µg/mL (≈ 0.0396 µM) in [6]. This molecule also came in with an MIC in assay [9] of 128 µg/mL (≈ 84.5 µM). This molecule showed an ED50 in [8] of 0.95 mg/kg.
